Assay results: ChEMBL document CHEMBL1250492, “Development of isoniazid-NAD truncated adducts embedding a lipophilic fragment as potential bi-substrate InhA inhibitors and antimycobacterial agents” (Eur J Med Chem, 2010)
Values joined by “and” are separate entries in the source; they are usually repeats but may differ in a detail not shown here. Equal values may be shown once.

Experiments:
[1] = test system: Mycolicibacterium smegmatis; test: Antimycobacterial activity against Mycobacterium smegmatis after 24 hrs by MTT assay; type: functional, organism-based
How it was run: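 MTT (1 mg/ml solution) was then added for a further 24 h, followed by DMF:20% SDS (1:2) solubilization and A570 reading. MIC is the lowest concentration blocking visible growth, and IC50 was fitted by non-linear regression. DMSO stocks were at 100× the top concentration. Isoniazid served as positive control.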

[2] = biological target: T1, Enoyl-[acyl-carrier-protein] reductase [NADH] (Mycobacterium tuberculosis) (UniProt P9WGR1); test: Inhibition of Mycobacterium tuberculosis InhA expressed in Escherichia coli at 100 uM after 5 mins
T1 sequence (whole entry): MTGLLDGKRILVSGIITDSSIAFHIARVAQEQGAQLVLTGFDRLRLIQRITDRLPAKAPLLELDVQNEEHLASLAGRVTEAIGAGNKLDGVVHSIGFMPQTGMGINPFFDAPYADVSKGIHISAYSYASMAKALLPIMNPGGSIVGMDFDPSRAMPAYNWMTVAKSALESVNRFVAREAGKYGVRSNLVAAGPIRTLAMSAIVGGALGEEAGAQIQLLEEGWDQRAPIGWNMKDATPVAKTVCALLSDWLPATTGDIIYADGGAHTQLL
How it was run: (§1)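 Recombinant M. tuberculosis InhA, E. coli-expressed and purified, at 70 nM. Pre-incubated with compound for 5 min or 2 h in 30 mM PIPES, 150 mM NaCl, pH 6.8, 25 °C, with 0.5% final DMSO. The reaction was started with trans-2-decenoyl-CoA plus NADH and followed by NADH oxidation at 340 nm, 25 °C. Initial rates were compared with a ligand-free control, giving % inhibition. Run in triplicate.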

[3] = test system: Mycobacterium tuberculosis; test: Antimycobacterial activity against Mycobacterium tuberculosis after 24 hrs by MTT assay; type: functional, organism-based
How it was run: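 MTT was then added for a further 24 h, followed by DMF:20% SDS (1:2) solubilisation and A570 read-out. MIC was the lowest concentration stopping visible growth versus untreated bacilli. IC50 came from non-linear regression. DMSO stocks were at 100× the top concentration.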

[4] = biological target: T1, Enoyl-[acyl-carrier-protein] reductase [NADH] (Mycobacterium tuberculosis); test: Inhibition of Mycobacterium tuberculosis InhA expressed in Escherichia coli at 10 uM after 5 mins; how it was run: as §1
[5] = biological target: T1, Enoyl-[acyl-carrier-protein] reductase [NADH] (Mycobacterium tuberculosis); test: Inhibition of Mycobacterium tuberculosis InhA expressed in Escherichia coli at 1 uM after 2 hrs
[6] = biological target: T1, Enoyl-[acyl-carrier-protein] reductase [NADH] (Mycobacterium tuberculosis); test: Inhibition of Mycobacterium tuberculosis InhA expressed in Escherichia coli at 10 uM after 2 hrs; how it was run: as §1
[7] = biological target: T1, Enoyl-[acyl-carrier-protein] reductase [NADH] (Mycobacterium tuberculosis); test: Inhibition of Mycobacterium tuberculosis InhA expressed in Escherichia coli at 1 uM after 5 mins
[8] = biological target: T1, Enoyl-[acyl-carrier-protein] reductase [NADH] (Mycobacterium tuberculosis); test: Inhibition of Mycobacterium tuberculosis InhA expressed in Escherichia coli at 100 uM after 2 hrs; how it was run: as §1
[9] = biological target: T1, Enoyl-[acyl-carrier-protein] reductase [NADH] (Mycobacterium tuberculosis); test: Inhibition of Mycobacterium tuberculosis InhA expressed in Escherichia coli at 20 uM after 5 mins; how it was run: as §1
[10] = biological target: T1, Enoyl-[acyl-carrier-protein] reductase [NADH] (Mycobacterium tuberculosis); test: Inhibition of Mycobacterium tuberculosis InhA expressed in Escherichia coli at 20 uM after 2 hrs; how it was run: as §1
[11] = Mycolicibacterium smegmatis, 24 h

Compound `O=C1NC(O)(c2cccc(O)c2)c2ccncc21` (centres undefined) has an IC50 [1, 11] of 300 µM and an inhibition [2] of 17%.
In the case of `CCCCCCCCCCCCc1cccc(C2(O)NC(=O)c3cnccc32)c1` (centres undefined), the IC50 [1] is reported as 78 µM, the IC50 [1, 11] is reported as 47 µM and the IC50 [3] is reported as 9.8 µM. It also gave an inhibition [2] of 4%.
Work on `C=CCOc1cccc(C2(O)NC(=O)c3cnccc32)c1` (centres undefined) yielded an IC50 [1, 11] of 1300 µM and an inhibition [2] of 23%.
Compound `CCCCCCCCCCCCOc1cccc(C2(O)NC(=O)c3c[n+](CC(=O)OCC)ccc32)c1` (centres undefined) has an inhibition [2] of 35%.
`CCCCCCCCCCCCc1cccc(C(=O)C2C=CN(CC(=O)OCC)C=C2C(N)=O)c1` (centres undefined) gave an IC50 [1] of 9.8 µM, an IC50 [1, 11] of 5.3 µM and an IC50 [3] of 9.8 µM. The inhibition [4] was 25%.
`CCCCCCCCCCCCOc1cccc(C(=O)C2C=CN(CC(=O)OCC)C=C2C(N)=O)c1` (centres undefined) showed an inhibition [2] of 6%.
In the case of `NNC(=O)c1ccncc1` [ISONIAZID], the IC50 [1] is reported as 7.8 µM and 39 µM and the IC50 [3] is reported as < 0.3 µM.
For `CCCCCCCCCCCCOc1cccc(C2(O)NC(=O)c3c[n+](CC(=O)OCCCO)ccc32)c1` (centres undefined), the inhibition [2] was 30%.
With `O=C1NC(O)(c2cccc(Br)c2)c2ccncc21` (centres undefined) the IC50 [1, 11] was > 5000 µM and the inhibition [2] was 20%.
In the case of `CCCCCCCCc1cccc(C2(O)NC(=O)c3cnccc32)c1` (centres undefined), the IC50 [1] is reported as 4.5 µM and 19.5 µM, the IC50 [3] is reported as 19.5 µM and the inhibition [2] is reported as 9%.
In the case of `NC(=O)C1=CN([C@@H]2O[C@H](COP(=O)(O)OP(=O)(O)OC[C@H]3O[C@@H](n4cnc5c(N)ncnc54)[C@H](O)[C@@H]3O)[C@@H](O)[C@H]2O)C=C[C@@H]1C(=O)c1ccncc1`, the inhibition [5] is reported as 87%, the inhibition [6] is reported as 97% and the inhibition [7] is reported as 67%. It also gave an inhibition [4] of 92%.
`CCCCCCCCCCCCOc1cccc(C(=O)C2C=CN(CC(=O)OCCCO)C=C2C(N)=O)c1` (centres undefined) gave an inhibition [2] of 3%.
In the case of `CCCCCCCCCCCCOc1cccc(C2(O)NC(=O)c3cnccc32)c1` (centres undefined), the IC50 [1] is reported as 68 µM and 156 µM, the IC50 [3] is reported as 156 µM and the inhibition [8] is reported as 80%. The inhibition [2] was 41%.
`CCCCCCCCCc1ccc(-c2cccc(C3(O)NC(=O)c4cnccc43)c2)cc1` (centres undefined) gave an IC50 [1, 11] of 1800 µM and an inhibition [2] of 17%.
In the case of `CCCCCCCCCCCCc1cccc(C2(O)NC(=O)c3c[n+](CC(=O)OCC)ccc32)c1` (centres undefined), the IC50 [1] is reported as 3.2 µM and 9.8 µM, the IC50 [3] is reported as 39 µM and the inhibition [9] is reported as 40%. The inhibition [2] was 91%, the inhibition [10] was 28% and the inhibition [4] was 19%.
